Assay results collected from several papers.
Protocols differ between the studies behind these lines.

| Compound | test system | conditions | concentration |
| --- | --- | --- | --- |
| NC(=O)C(c1ccccc1)(c1ccc(F)cc1)c1ccc(F)cc1 | female Lewis rat, brain | intraperitoneal, 50 mg/kg, 1 h, single dose | 43 µM |
| CCCOc1ccc(OC)c(F)c1C(=O)c1ccc(C(=O)N[C@@H]2CNC[C@H]2NC(=O)c2ccc3[nH]ncc3c2)cc1 | rat, plasma | intravenous, 559 µg, 10 min, single dose | 470 ng/mL |
| Cc1noc(C)c1Cn1cc(N2C(=O)CN(Cc3cccc(O)c3)C2=O)cn1 | male Sprague-Dawley rat, plasma | oral, 100 mg/kg, 4 h | 42.5 ng/mL |
| CCc1cc(-c2noc(-c3cc(OC)nc(C4CCCC4)c3)n2)cc(C)c1OC[C@@H](O)CO | Wistar rat, plasma | oral, 3 mg/kg, 3 h, single dose | 235 ng/mL |
| Cc1ccc(-c2cc(C(F)(F)F)nn2-c2ccc(S(N)(=O)=O)cc2)cc1 | male Sprague-Dawley rat, blood | oral, 20 mg/kg, 4 h | 6.36 µM |
| CCOC(=O)[C@@]12C[C@@H]1[C@@H](n1ccc3c(NC)nc(C#Cc4ccc(Cl)s4)nc31)[C@H](O)[C@@H]2O | male Sprague-Dawley rat, plasma | oral, 3 mg/kg, 30 min | 48.4 ng/mL |
| COc1ccc2c(=O)n(C)c(-c3ccccc3)nc2c1 | male Sprague-Dawley rat, spleen | oral, 30 mg/kg, 4 h | 6.13 ng/mL |
| COc1cccc(-c2n[nH]c(SCc3ccccn3)n2)c1OC | male Sprague-Dawley rat, plasma | oral, 30 mg/kg, 2 h, single dose | 9750 ng/mL |
| Cc1noc(C)c1Cn1cc(N2C(=O)N(Cc3cccc(O)c3)C(C)(C)C2=O)cn1 | male Sprague-Dawley rat, plasma | oral, 100 mg/kg, 24 h, single dose | 0 ng/mL |
| COc1nc(-c2cc(C)c(N[C@@H](C)c3cc(F)cc(F)c3)nn2)ccc1-n1cnc(C)c1 | male Sprague-Dawley rat, CSF | oral, 50 mg/kg, 4 h, multiple doses, once daily | 301 ng/mL |
